Data published in ChEMBL document CHEMBL3407339, “A novel series of thiazolyl-pyrazoline derivatives: synthesis and evaluation of antifungal activity, cytotoxicity and genotoxicity” (Eur J Med Chem, 2015).
Converted amounts (≈) assume the structure as drawn.

Experiments:
Salmonella typhimurium [1] = test: Mutagenicity in Salmonella typhimurium TA100 at 0.156 mg/ml after 48 hrs by AMES MPF assay in presence of Sprague-Dawley rat liver microsomal S9 fraction relative to baseline; format: toxicity, organism-based; conditions: salmonella enterica subsp. enterica serovar typhimurium
Outline: (§1)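 Ames MPF fluctuation test with TA98/TA100. Overnight cultures (37 °C, 14–16 h) mixed with exposure medium; ±Aroclor-1254-induced rat liver S9 (final 4.5% v/v). Compounds in DMSO, 0.156–5 mg/mL. 90 min exposure at 37 °C, then indicator medium; 48 wells per concentration, 48 h at 37 °C, in triplicate. Yellow wells counted; fold induction over baseline (mean + 1 SD of zero-dose control).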

Salmonella typhimurium [2] = test: Mutagenicity in Salmonella typhimurium TA98 at 0.3125 mg/ml after 48 hrs by AMES MPF assay in absence of Sprague-Dawley rat liver microsomal S9 fraction relative to baseline; format: toxicity, organism-based; conditions: salmonella enterica subsp. enterica serovar typhimurium; outline: as §1
Salmonella typhimurium [3] = test: Mutagenicity in Salmonella typhimurium TA100 at 0.625 mg/ml after 48 hrs by AMES MPF assay in presence of Sprague-Dawley rat liver microsomal S9 fraction relative to baseline; format: toxicity, organism-based; conditions: salmonella enterica subsp. enterica serovar typhimurium; outline: as §1
Salmonella typhimurium [4] = test: Mutagenicity in Salmonella typhimurium TA100 at 2.5 mg/ml after 48 hrs by AMES MPF assay in absence of Sprague-Dawley rat liver microsomal S9 fraction relative to baseline; format: toxicity, organism-based; conditions: salmonella enterica subsp. enterica serovar typhimurium; outline: as §1
Aspergillus flavus = test: Antifungal activity against Aspergillus flavus NRRL 980 after 72 hrs by broth microdilution assay; format: functional; conditions: NRRL 980, 72 h
Outline: (§2)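 Compounds dissolved in DMSO, diluted in sterile distilled water from 4 to 0.0039 mg/mL. Molds grown on PDA at 25 °C for 5 days, suspended in double-strength PDB at 10⁵ spores/mL. Incubated at 25 °C for 72 h; mycelial growth read under stereo microscope. MIC = lowest concentration inhibiting visible growth. Ketoconazole reference.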

Candida parapsilosis = test: Antifungal activity against Candida parapsilosis NRLL Y 12696 after 48 hrs by broth microdilution assay; format: functional; conditions: Lodderomyces parapsilosis, NRLL Y 12696, 48 h
Outline: (§3)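 Broth microdilution of DMSO stocks serially diluted in sterile water (4 to 0.0039 mg/mL). Yeasts grown on SDA at 37 °C for 24 h, suspended in double-strength PDB at 10⁵ spores/mL. Incubated at 37 °C for 48 h, then sprayed with 0.5% aqueous TTC. MIC = lowest concentration inhibiting visible growth. Ketoconazole reference.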

Salmonella typhimurium [5] = test: Mutagenicity in Salmonella typhimurium TA100 at 2.5 mg/ml after 48 hrs by AMES MPF assay in presence of Sprague-Dawley rat liver microsomal S9 fraction relative to baseline; format: toxicity, organism-based; conditions: salmonella enterica subsp. enterica serovar typhimurium; outline: as §1
Salmonella typhimurium [6] = test: Mutagenicity in Salmonella typhimurium TA98 at 1.25 mg/ml after 48 hrs by AMES MPF assay in presence of Sprague-Dawley rat liver microsomal S9 fraction relative to baseline; format: toxicity, organism-based; conditions: salmonella enterica subsp. enterica serovar typhimurium; outline: as §1
Salmonella typhimurium [7] = test: Mutagenicity in Salmonella typhimurium TA100 at 0.156 mg/ml after 48 hrs by AMES MPF assay in absence of Sprague-Dawley rat liver microsomal S9 fraction relative to baseline; format: toxicity, organism-based; conditions: salmonella enterica subsp. enterica serovar typhimurium; outline: as §1
Pichia kudriavzevii = test: Antifungal activity against Candida krusei NRLL Y 7179 after 48 hrs by broth microdilution assay; format: functional; conditions: NRLL Y 7179, 48 h; outline: as §3
Salmonella typhimurium [8] = test: Mutagenicity in Salmonella typhimurium TA98 at 5 mg/ml after 48 hrs by AMES MPF assay in absence of Sprague-Dawley rat liver microsomal S9 fraction relative to baseline; format: toxicity, organism-based; conditions: salmonella enterica subsp. enterica serovar typhimurium; outline: as §1
[Candida] zeylanoides = Antifungal activity against Candida zeylanoides NRLL Y 1774 after 48 hrs by broth microdilution assay; format: functional; conditions: Dujonia zeylanoides, NRLL Y 1774, 48 h; outline: as §3
Salmonella typhimurium [9] = test: Mutagenicity in Salmonella typhimurium TA98 at 0.625 mg/ml after 48 hrs by AMES MPF assay in absence of Sprague-Dawley rat liver microsomal S9 fraction relative to baseline; format: toxicity, organism-based; conditions: salmonella enterica subsp. enterica serovar typhimurium; outline: as §1
Salmonella typhimurium [10] = test: Mutagenicity in Salmonella typhimurium TA98 at 5 mg/ml after 48 hrs by AMES MPF assay in presence of Sprague-Dawley rat liver microsomal S9 fraction relative to baseline; format: toxicity, organism-based; conditions: salmonella enterica subsp. enterica serovar typhimurium; outline: as §1
Salmonella typhimurium [11] = test: Mutagenicity in Salmonella typhimurium TA98 at 0.625 mg/ml after 48 hrs by AMES MPF assay in presence of Sprague-Dawley rat liver microsomal S9 fraction relative to baseline; format: toxicity, organism-based; conditions: salmonella enterica subsp. enterica serovar typhimurium; outline: as §1
Aspergillus parasiticus = test: Antifungal activity against Aspergillus parasiticus NRRL 465 after 72 hrs by broth microdilution assay; format: functional; conditions: NRRL 465, 72 h; outline: as §2
Salmonella typhimurium [12] = test: Mutagenicity in Salmonella typhimurium TA98 at 2.5 mg/ml after 48 hrs by AMES MPF assay in absence of Sprague-Dawley rat liver microsomal S9 fraction relative to baseline; format: toxicity, organism-based; conditions: salmonella enterica subsp. enterica serovar typhimurium; outline: as §1
Fusarium solani = test: Antifungal activity against Fusarium solani NRRL 13414 after 72 hrs by broth microdilution assay; format: functional; conditions: NRRL 13414, 72 h; outline: as §2
Salmonella typhimurium [13] = test: Mutagenicity in Salmonella typhimurium TA100 at 0.625 mg/ml after 48 hrs by AMES MPF assay in absence of Sprague-Dawley rat liver microsomal S9 fraction relative to baseline; format: toxicity, organism-based; conditions: salmonella enterica subsp. enterica serovar typhimurium; outline: as §1
Salmonella typhimurium [14] = test: Mutagenicity in Salmonella typhimurium TA98 at 0.156 mg/ml after 48 hrs by AMES MPF assay in presence of Sprague-Dawley rat liver microsomal S9 fraction relative to baseline; format: toxicity, organism-based; conditions: salmonella enterica subsp. enterica serovar typhimurium; outline: as §1
Salmonella typhimurium [15] = test: Mutagenicity in Salmonella typhimurium TA98 at 2.5 mg/ml after 48 hrs by AMES MPF assay in presence of Sprague-Dawley rat liver microsomal S9 fraction relative to baseline; format: toxicity, organism-based; conditions: salmonella enterica subsp. enterica serovar typhimurium; outline: as §1
[16] = Cytotoxicity against mouse NIH/3T3 cells after 24 hrs by XTT assay; format: cell-based; conditions: NIH3T3, 24 h
Outline: (§4)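 A549 cells in RPMI and NIH/3T3 cells in DMEM, each with fetal calf serum, antibiotics and 7.5% NaHCO₃, at 37 °C, 5% CO₂. Seeded at 20,000 cells/well, 24 h, then compounds added in medium at 500–3.9 doses (final DMSO <0.1%) for 24 h. XTT read after 3 h at 480 nm (ref 680 nm). IC₅₀ by non-linear regression; triplicates; cisplatin control.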

Aspergillus niger = test: Antifungal activity against Aspergillus niger ATCC 1094 after 72 hrs by broth microdilution assay; format: functional; conditions: ATCC 1094, 72 h; outline: as §2
Candida albicans = test: Antifungal activity against Candida albicans ATCC 90028 after 48 hrs by broth microdilution assay; format: functional; conditions: ATCC 90028, 48 h; outline: as §3
Salmonella typhimurium [17] = test: Mutagenicity in Salmonella typhimurium TA100 at 1.25 mg/ml after 48 hrs by AMES MPF assay in presence of Sprague-Dawley rat liver microsomal S9 fraction relative to baseline; format: toxicity, organism-based; conditions: salmonella enterica subsp. enterica serovar typhimurium; outline: as §1
Candida tropicalis = test: Antifungal activity against Candida tropicalis NRLL Y 12968 after 48 hrs by broth microdilution assay; format: functional; conditions: NRLL Y 12968, 48 h; outline: as §3
Salmonella typhimurium [18] = test: Mutagenicity in Salmonella typhimurium TA98 at 0.156 mg/ml after 48 hrs by AMES MPF assay in absence of Sprague-Dawley rat liver microsomal S9 fraction relative to baseline; format: toxicity, organism-based; conditions: salmonella enterica subsp. enterica serovar typhimurium; outline: as §1
A549 = test: Antiproliferative activity against human A549 cells after 24 hrs by XTT assay; format: functional, cell-based; conditions: A549, 24 h; outline: as §4
Salmonella typhimurium [19] = test: Mutagenicity in Salmonella typhimurium TA100 at 5 mg/ml after 48 hrs by AMES MPF assay in presence of Sprague-Dawley rat liver microsomal S9 fraction relative to baseline; format: toxicity, organism-based; conditions: salmonella enterica subsp. enterica serovar typhimurium; outline: as §1
Nakaseomyces glabratus = test: Antifungal activity against Candida glabrata clinical isolate after 48 hrs by broth microdilution assay; format: functional; outline: as §3
Salmonella typhimurium [20] = test: Mutagenicity in Salmonella typhimurium TA98 at 1.25 mg/ml after 48 hrs by AMES MPF assay in absence of Sprague-Dawley rat liver microsomal S9 fraction relative to baseline; format: toxicity, organism-based; conditions: salmonella enterica subsp. enterica serovar typhimurium; outline: as §1
Salmonella typhimurium [21] = test: Mutagenicity in Salmonella typhimurium TA98 at 0.3125 mg/ml after 48 hrs by AMES MPF assay in presence of Sprague-Dawley rat liver microsomal S9 fraction relative to baseline; format: toxicity, organism-based; conditions: salmonella enterica subsp. enterica serovar typhimurium; outline: as §1
Salmonella typhimurium [22] = test: Mutagenicity in Salmonella typhimurium TA100 at 5 mg/ml after 48 hrs by AMES MPF assay in absence of Sprague-Dawley rat liver microsomal S9 fraction relative to baseline; format: toxicity, organism-based; conditions: salmonella enterica subsp. enterica serovar typhimurium; outline: as §1
Salmonella typhimurium [23] = test: Mutagenicity in Salmonella typhimurium TA100 at 1.25 mg/ml after 48 hrs by AMES MPF assay in absence of Sprague-Dawley rat liver microsomal S9 fraction relative to baseline; format: toxicity, organism-based; conditions: salmonella enterica subsp. enterica serovar typhimurium; outline: as §1
Salmonella typhimurium [24] = test: Mutagenicity in Salmonella typhimurium TA100 at 0.3125 mg/ml after 48 hrs by AMES MPF assay in presence of Sprague-Dawley rat liver microsomal S9 fraction relative to baseline; format: toxicity, organism-based; conditions: salmonella enterica subsp. enterica serovar typhimurium; outline: as §1
Salmonella typhimurium [25] = test: Mutagenicity in Salmonella typhimurium TA100 at 0.3125 mg/ml after 48 hrs by AMES MPF assay in absence of Sprague-Dawley rat liver microsomal S9 fraction relative to baseline; format: toxicity, organism-based; conditions: salmonella enterica subsp. enterica serovar typhimurium; outline: as §1

Compound: Fc1ccc(C2CC(c3ccc(Cl)s3)=NN2c2nc(-c3ccccc3)cs2)cc1 (stereo unspecified)
- fold change (FC) (Salmonella typhimurium [1]): 1.85
- fold change (FC) (Salmonella typhimurium [2]): 0
- fold change (FC) (Salmonella typhimurium [3]): 2.77
- fold change (FC) (Salmonella typhimurium [4]): 2.88
- MIC (Aspergillus flavus): 125 µg/mL (≈ 284 µM)
- MIC (Candida parapsilosis): 250 µg/mL (≈ 568 µM)
- fold change (FC) (Salmonella typhimurium [5]): 3.46
- fold change (FC) (Salmonella typhimurium [6]): 0.68
- fold change (FC) (Salmonella typhimurium [7]): 0
- MIC (Pichia kudriavzevii): 250 µg/mL (≈ 568 µM)
- fold change (FC) (Salmonella typhimurium [8]): 0.67
- MIC ([Candida] zeylanoides): 250 µg/mL (≈ 568 µM)
- fold change (FC) (Salmonella typhimurium [9]): 0.67
- fold change (FC) (Salmonella typhimurium [10]): 0.41
- fold change (FC) (Salmonella typhimurium [11]): 1.08
- MIC (Aspergillus parasiticus): 250 µg/mL (≈ 568 µM)
- fold change (FC) (Salmonella typhimurium [12]): 0
- MIC (Fusarium solani): 250 µg/mL (≈ 568 µM)
- fold change (FC) (Salmonella typhimurium [13]): 0.96
- fold change (FC) (Salmonella typhimurium [14]): 1.63
- fold change (FC) (Salmonella typhimurium [15]): 0.27
- IC50 [16]: > 500 µg/mL
- MIC (Aspergillus niger): 250 µg/mL (≈ 568 µM)
- MIC (Candida albicans): 250 µg/mL (≈ 568 µM)
- fold change (FC) (Salmonella typhimurium [17]): 4.62
- MIC (Candida tropicalis): 250 µg/mL (≈ 568 µM)
- fold change (FC) (Salmonella typhimurium [18]): 0
- IC50 (A549): > 500 µg/mL
- fold change (FC) (Salmonella typhimurium [19]): 4.38
- MIC (Nakaseomyces glabratus): 125 µg/mL (≈ 284 µM)
- fold change (FC) (Salmonella typhimurium [20]): 0
- fold change (FC) (Salmonella typhimurium [21]): 0.68
- fold change (FC) (Salmonella typhimurium [22]): 0.96
- fold change (FC) (Salmonella typhimurium [23]): 1.28
- fold change (FC) (Salmonella typhimurium [24]): 3.23
- fold change (FC) (Salmonella typhimurium [25]): 0.32
